Assay results: ChEMBL document CHEMBL1148652, “Design of potent, orally available antagonists of the transient receptor potential vanilloid 1. Structure-activity relationships of 2-piperazin-1-yl-1H-benzimidazoles” (J Med Chem, 2006)
pIC50: −log10 of the molar value. Several values for one entry are separate records, joined by “and”; a condition that tells them apart may be missing. Identical values can stand only once.

What was measured:
[1] = molecular target: T1, Transient receptor potential cation channel subfamily V member 1 (Rattus norvegicus, UniProt O35433); experiment: Antagonist activity against capsaicin-induced 45calcium ion uptake in CHO cells expressing rat TRPV1; assay type: functional, cell-based
Summary of the method: (§1)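 CHO cells recombinantly expressing rat TRPV1; inhibition of 45Ca2+ uptake triggered by capsaicin or by acid, pH 5. Functional IC50 in nM, averaged over at least two independent experiments, each with three replicates per concentration.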

[2] = molecular target: T1, Transient receptor potential cation channel subfamily V member 1; experiment: Antagonist activity against acid-induced 45calcium ion uptake in CHO cells expressing rat TRPV1 at pH5; assay type: functional, cell-based; summary of the method: as §1

T1 sequence (O35433 whole entry): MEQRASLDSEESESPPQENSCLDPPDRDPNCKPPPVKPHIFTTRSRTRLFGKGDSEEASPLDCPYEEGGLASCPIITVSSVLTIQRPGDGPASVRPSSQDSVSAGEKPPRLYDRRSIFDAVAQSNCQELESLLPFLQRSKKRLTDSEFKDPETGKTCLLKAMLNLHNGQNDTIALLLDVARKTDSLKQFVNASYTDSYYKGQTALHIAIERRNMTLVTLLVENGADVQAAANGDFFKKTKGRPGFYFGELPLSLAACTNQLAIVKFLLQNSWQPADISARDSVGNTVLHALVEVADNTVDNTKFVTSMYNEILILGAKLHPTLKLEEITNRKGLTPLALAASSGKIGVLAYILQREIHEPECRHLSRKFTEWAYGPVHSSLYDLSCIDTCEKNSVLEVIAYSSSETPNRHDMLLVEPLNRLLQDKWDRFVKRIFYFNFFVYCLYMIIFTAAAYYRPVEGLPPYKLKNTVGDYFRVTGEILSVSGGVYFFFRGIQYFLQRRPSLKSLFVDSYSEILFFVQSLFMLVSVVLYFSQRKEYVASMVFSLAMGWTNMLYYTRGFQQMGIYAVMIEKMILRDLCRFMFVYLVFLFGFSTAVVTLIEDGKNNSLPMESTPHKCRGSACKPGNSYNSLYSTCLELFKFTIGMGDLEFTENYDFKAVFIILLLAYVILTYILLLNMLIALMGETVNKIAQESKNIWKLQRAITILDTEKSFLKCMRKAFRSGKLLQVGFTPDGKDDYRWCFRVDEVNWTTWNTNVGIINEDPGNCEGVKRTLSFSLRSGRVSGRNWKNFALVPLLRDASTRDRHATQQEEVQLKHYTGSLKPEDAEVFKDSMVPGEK

pIC50 [1]	pIC50 [2]	Compound
5.48	< 5.40	N#Cc1ccc2[nH]c(N3CCN(c4ncccc4C(F)(F)F)CC3)nc2c1
8.37	8.74	C[C@@H]1CN(c2nc3c(-c4cc(F)c(F)c(F)c4)cc(C(F)(F)F)cc3[nH]2)CCN1c1ncccc1Br
6.19	< 5.40	CC[C@@H]1CN(c2ncccc2C(F)(F)F)CCN1c1nc2cc(C(F)(F)F)ccc2[nH]1
5.08	6.70	FC(F)(F)c1ccc(-c2cc3[nH]c(N4CCN(c5ncccc5C(F)(F)F)CC4)nc3cc2C(F)(F)F)cc1
6.88	7.13	FC(F)(F)c1cc(Br)c2nc(N3CCN(c4ncccc4C(F)(F)F)CC3)[nH]c2c1
8.82	9.00	CC(O)c1cnc(N2CCN(c3nc4c(-c5cc(F)c(F)c(F)c5)cc(C(F)(F)F)cc4[nH]3)[C@H](C)C2)c(C(F)(F)F)c1 (mixture of isomers)
6.43	6.66	FC(F)(F)c1cc(-c2cccs2)c2[nH]c(N3CCN(c4ncccc4C(F)(F)F)CC3)nc2c1
5.91	< 5.40	COC(=O)c1ccc2nc(N3CCN(c4ncccc4C(F)(F)F)CC3)[nH]c2c1
7.34	7.57	C[C@@H]1CN(c2ncc(C(=O)O)cc2Cl)CCN1c1nc2c(-c3cc(F)c(F)c(F)c3)cc(C(F)(F)F)cc2[nH]1
7.52	8.04	C[C@@H]1CN(c2ncc(NC(=O)CO)cc2Cl)CCN1c1nc2c(-c3ccc(F)cc3)cc(C(F)(F)F)cc2[nH]1
8.68	8.96	C[C@@H]1CN(c2ncc(CO)cc2Cl)CCN1c1nc2cc(C(F)(F)F)cc(NC(=O)OC(C)(C)C)c2[nH]1
8.89	8.77	C=Cc1cnc(N2CCN(c3nc4c(-c5cc(F)c(F)c(F)c5)cc(C(F)(F)F)cc4[nH]3)[C@H](C)C2)c(Cl)c1
5.96	5.85	FC(F)(F)c1ccc2[nH]c(N3CCN(c4ncccc4C(F)(F)F)CC3)nc2n1
7.59	7.66	FC(F)(F)c1cc(-c2cc3ccccc3s2)c2nc(N3CCN(c4ncccc4C(F)(F)F)CC3)[nH]c2c1
6.31	< 4.40	CNC(=O)c1cnc(N2CCN(c3nc4ccc(C(F)(F)F)cc4[nH]3)CC2)c(Cl)c1
7.30	7.02	FC(F)(F)c1cc(N2CCOCC2)c2[nH]c(N3CCN(c4ncccc4C(F)(F)F)CC3)nc2c1
6.49	6.92	FC(F)(F)c1cc(C(F)(F)F)c2[nH]c(N3CCN(c4ncccc4C(F)(F)F)CC3)nc2c1
6.95	7.00	COc1ccc(-c2cc(C(F)(F)F)cc3[nH]c(N4CCN(c5ncccc5C(F)(F)F)CC4)nc23)cn1
5.94	6.45	Fc1ccc(-c2ccc3[nH]c(N4CCN(c5ncccc5C(F)(F)F)CC4)nc3c2)cc1F
7.01	7.48	C[C@@H]1CN(c2ncc(N)cc2Cl)CCN1c1nc2c(-c3ccc(F)cc3)cc(C(F)(F)F)cc2[nH]1
6.73	6.85	FC(F)(F)c1cc(/C=C/c2ccccc2)c2[nH]c(N3CCN(c4ncccc4C(F)(F)F)CC3)nc2c1
7.54	7.68	FC(F)(F)c1cc(N2CCCCC2)c2[nH]c(N3CCN(c4ncccc4C(F)(F)F)CC3)nc2c1
8.55	8.43	C[C@@H]1CN(c2ncc(C(O)c3ccccc3)cc2C(F)(F)F)CCN1c1nc2c(-c3cc(F)c(F)c(F)c3)cc(C(F)(F)F)cc2[nH]1 (stereo partly drawn)

pIC50 [1]	pIC50 [2]	Compound
9.52	9.52	COC(=O)c1cnc(N2CCN(c3nc4c(-c5cc(F)c(F)c(F)c5)cc(C(F)(F)F)cc4[nH]3)[C@H](C)C2)c(Cl)c1
7.15	7.28	Fc1ccc(Cc2cc(C(F)(F)F)cc3[nH]c(N4CCN(c5ncccc5C(F)(F)F)CC4)nc23)cc1F
6.51	6.15	FC(F)(F)c1ccc2[nH]c(N3CCN(c4ncccc4Cl)CC3)nc2c1
5.78	6.06	O=[N+]([O-])c1cc(C(F)(F)F)cc2[nH]c(N3CCN(c4ncccc4C(F)(F)F)CC3)nc12
7.06	6.51	CC(C)(C)c1ccc2nc(N3CCN(c4ncccc4Cl)CC3)[nH]c2c1
7.03	6.85	FC(F)(F)c1ccc(CNc2cc3[nH]c(N4CCN(c5ncccc5C(F)(F)F)CC4)nc3cc2C(F)(F)F)cc1
	< 5.40	CCC[C@@H]1CN(c2ncccc2C(F)(F)F)CCN1c1nc2cc(C(F)(F)F)ccc2[nH]1
5.86	5.70	FC(F)(F)c1ccc2nc(N3CCN(c4c(Cl)cncc4Cl)CC3)[nH]c2c1
6.74	6.55	CC(C)(C)c1ccc2[nH]c(N3CCN(c4ncccc4C(F)(F)F)CC3)nc2c1
8.00	8.05	FC(F)(F)c1cc(C2CCC(C(F)(F)F)CC2)c2nc(N3CCN(c4ncccc4C(F)(F)F)CC3)[nH]c2c1 (stereo not drawn)
6.24	6.82 and 6.80	FC(F)(F)c1ccc2nc(N3CCN(c4ncccc4C(F)(F)F)CC3)n(Cc3ccccc3)c2c1
8.80	8.92	C[C@@H]1CN(c2ncc(CO)cc2Cl)CCN1c1nc2cc(C(F)(F)F)cc(NC(=O)C3CCCCC3)c2[nH]1
6.98	7.12	C[C@H]1CN(c2ncccc2Br)CCN1c1nc2c(-c3cc(F)c(F)c(F)c3)cc(C(F)(F)F)cc2[nH]1
7.59	7.68	FC(F)(F)Oc1cccc(-c2cc(C(F)(F)F)cc3[nH]c(N4CCN(c5ncccc5C(F)(F)F)CC4)nc23)c1
6.16	6.34	FC(F)(F)c1cc(-c2nccs2)c2nc(N3CCN(c4ncccc4C(F)(F)F)CC3)[nH]c2c1
6.34	6.19	CC(O)c1cnc(N2CCN(c3nc4ccc(C(F)(F)F)cc4[nH]3)CC2)c(Cl)c1 (racemic)
< 5.25	4.92	FC(F)(F)c1ccnc(N2CCN(c3nc4cc(C(F)(F)F)ccc4[nH]3)CC2)c1
< 5.40	< 5.40	Fc1ccc2[nH]c(N3CCN(c4ncccc4C(F)(F)F)CC3)nc2c1
8.85	9.15	C[C@@H]1CN(c2ncc(CO)cc2C(F)(F)F)CCN1c1nc2c(-c3cc(F)c(F)c(F)c3)cc(C(F)(F)F)cc2[nH]1
6.89	7.29	FC(F)(F)c1cc(-c2cnccn2)c2nc(N3CCN(c4ncccc4C(F)(F)F)CC3)[nH]c2c1
6.40	5.94	Cc1cccnc1N1CCN(c2nc3ccc(C(F)(F)F)cc3[nH]2)CC1
6.57	6.73	FC(F)(F)c1cc(-c2ccncc2)c2[nH]c(N3CCN(c4ncccc4C(F)(F)F)CC3)nc2c1
9.22	8.64	C[C@@H]1CN(c2ncc([C@@H](C)O)cc2Cl)CCN1c1nc2c(-c3cc(F)c(F)c(F)c3)cc(C(F)(F)F)cc2[nH]1

pIC50 [1]	pIC50 [2]	Compound
8.59	8.52	C[C@H](O)c1cnc(N2CCN(c3nc4c(-c5cc(F)c(F)c(F)c5)cc(C(F)(F)F)cc4[nH]3)[C@H](C)C2)c(Cl)c1
8.17	8.59	C[C@@H]1CN(c2ncccc2Br)CCN1c1nc2c(-c3cc(F)c(F)c(F)c3)cc(C(F)(F)F)cc2[nH]1
7.32	7.46	C[C@@H]1CN(c2ncccc2C(F)(F)F)CCN1c1nc2ccc(C(F)(F)F)cc2[nH]1
6.88	7.09	Fc1cc(CNc2cc(C(F)(F)F)cc3[nH]c(N4CCN(c5ncccc5C(F)(F)F)CC4)nc23)cc(F)c1F
7.19	7.01	OCc1cnc(N2CCN(c3nc4ccc(C(F)(F)F)cc4[nH]3)CC2)c(Cl)c1
	< 5.40	Nc1cc(C(F)(F)F)cc2[nH]c(N3CCN(c4ncccc4C(F)(F)F)CC3)nc12
6.78	7.37	FC(F)(F)c1cc2[nH]c(N3CCN(c4ncccc4C(F)(F)F)CC3)nc2cc1Br
	8.40	CC(C)(C)c1ccc(-c2cc(C(F)(F)F)cc3[nH]c(N4CCN(c5ncccc5C(F)(F)F)CC4)nc23)cc1
< 4.40	< 4.40	FC(F)(F)c1ccc2[nH]c(N3CCN(c4cccc(C(F)(F)F)n4)CC3)nc2c1
6.85	7.17	FC(F)(F)c1cc(-c2ccccc2)c2nc(N3CCN(c4ncccc4C(F)(F)F)CC3)[nH]c2c1
8.72	9.05	C[C@@H]1CN(c2ncc(CO)cc2Cl)CCN1c1nc2c(N(Cc3ccccc3)Cc3ccccc3)cc(C(F)(F)F)cc2[nH]1
	6.52	FC(F)(F)c1ccc2nc(N3CCN(c4ncccc4C(F)(F)F)CC3)[nH]c2c1
6.66	6.51	FC(F)(F)c1ccc2[nH]c(N3CCN(c4ncccc4I)CC3)nc2c1
6.24	6.08	CC(=O)c1cnc(N2CCN(c3nc4cc(C(F)(F)F)ccc4[nH]3)CC2)c(Cl)c1
8.47	8.48	C[C@@H]1CN(c2ncc(Br)cc2Cl)CCN1c1nc2c(-c3cc(F)c(F)c(F)c3)cc(C(F)(F)F)cc2[nH]1
	< 5.40	Cc1ccc2[nH]c(N3CCN(c4ncccc4C(F)(F)F)CC3)nc2c1
7.29	7.43	FC(F)(F)c1ccc(-c2cc(C(F)(F)F)cc3[nH]c(N4CCN(c5ncccc5C(F)(F)F)CC4)nc23)cc1
5.72	6.51	Nc1ccc(-c2cc(C(F)(F)F)cc3[nH]c(N4CCN(c5ncccc5C(F)(F)F)CC4)nc23)cc1
5.95	4.76	FC(F)(F)c1cccnc1N1CCN(c2nc3ccc(Cl)cc3[nH]2)CC1
6.12	6.60	C[C@H]1CN(c2nc3c(-c4cc(F)c(F)c(F)c4)cc(C(F)(F)F)cc3[nH]2)CCN1c1ncccc1Br
5.20	5.15	N#Cc1cccnc1N1CCN(c2nc3cc(C(F)(F)F)ccc3[nH]2)CC1
4.95	< 4.40	FC(F)(F)c1ccc(N2CCN(c3nc4cc(C(F)(F)F)ccc4[nH]3)CC2)nc1
6.97	7.16	CN(C)c1ccc(-c2cc(C(F)(F)F)cc3[nH]c(N4CCN(c5ncccc5C(F)(F)F)CC4)nc23)cc1
